According to ChEMBL document CHEMBL1255440, “An antimicrobial peptide that targets DNA repair intermediates in vitro inhibits Salmonella growth within murine macrophages” (Antimicrob Agents Chemother, 2010):
Values after ≈ are worked out from the molar mass of the structure shown. Active and inactive are the calls of the source. The rule behind the calls is not given here.

Experiments:
[1] = Drug uptake in mouse peritoneal macrophages assessed as dimer to monomer peptide ratio at 50 uM after 24 hrs at 37 degC by HPLC analysis; type: ADME, cell-based; conditions: peritoneal macrophage cell
Procedure, shortened: (§1)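 Macrophages were elicited in 8–12-week-old female BALB/c mice with 4% thioglycolate i.p. and harvested by lavage 4 days later. Cells were seeded at 300,000 per well for 24 h, then given unlabeled peptide in DMEM for 24 h at 37°C. Lysates were run on reverse-phase HPLC at A280. Monomer (17.5 min) and dimer (17.75 min) peak areas were compared with a standard curve. Concentration assumed 1 pl per cell; values are means of three determinations.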

Salmonella typhimurium [2] = experiment: Antibacterial activity against 1 MOI Salmonella enterica subsp. enterica serovar Typhimurium infected in mouse peritoneal macrophages assessed as reduction in bacterial growth at 150 uM after 24 hrs relative to DMSO control; type: functional; design: scale not given: the % may be the effect or the level left
Procedure, shortened: (§2)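 J774A.1 cells or thioglycolate-elicited BALB/c peritoneal macrophages seeded at 200,000/well, overnight 37°C 5% CO2; infected with GFP strain SDT1416, 1 h invasion, washed, 1 h in DMEM with 15 μg/ml gentamicin. Then fresh DMEM plus 15 μg/ml gentamicin with or without peptide (DMSO vehicle) for 24 h at 37°C; macrophages lysed with 1% Triton X-100, plated on LB agar for CFU.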

Salmonella typhimurium [3] = experiment: Antibacterial activity against 10 MOI Salmonella enterica subsp. enterica serovar Typhimurium G785 transfected with SOS-inducible beta-galactosidase reporter infected in mouse J774A1 cells assessed as SOS induction at 150 uM after 4 hrs postinfection; type: functional, J774.A1
Procedure, shortened: (§3)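 J774A.1 cells infected at MOI 10 with sulA promoter-lacZ reporter strain G785 using the gentamicin-protection protocol, treated with peptide (DMSO vehicle controls) plus 15 μg/ml gentamicin for 4 or 24 h. Released bacteria were plated for colony counts in parallel, and were incubated with 33 μM C12FDG (with 0.2 mM EDTA) in LB for 2 h at 37°C. Flow cytometry gave % fluorescein-positive among LPS-antibody-positive particles; Wilcoxon exact test.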

J774.A1 [4] = experiment: Drug uptake in mouse J774A.1 cells assessed as total peptide concentration at 150 uM after 24 hrs at 4 degC by HPLC analysis; conditions: J774A.1, 24 h
[5] = Drug uptake in mouse peritoneal macrophages assessed as dimer to monomer peptide ratio at 150 uM after 24 hrs at 37 degC by HPLC analysis; type: ADME, cell-based; conditions: peritoneal macrophage cell; procedure, shortened: as §1
[6] = Cytotoxicity against mouse peritoneal macrophages assessed as increase in metabolic activity at 150 uM after 24 hrs by MTT assay; type: ADME, cell-based; conditions: peritoneal macrophage cell
Procedure, shortened: (§4)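 Cells seeded at 40,000/well in 96-well plates, overnight 37°C 5% CO2, then treated 24 h in fresh DMEM. MTT (4 mg/ml stock in PBS) added for up to 3 h. Formazan solubilized overnight at 37°C in SDS/dimethylformamide/acid lysis buffer, OD read at 575 nm. Paired t tests.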

[7] = Cytotoxicity against mouse J774A1 cells assessed as live cells at 100 uM by calcein AM assay; type: cell-based, J774.A1; conditions: read-out: Activity
Procedure, shortened: (§5)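 Cells seeded at 300,000/well and allowed to adhere, then given fresh DMEM with or without peptide for 24 h. Cells trypsinized, stained with a mammalian Live/Dead viability/cytotoxicity kit and analyzed by flow cytometry. Wilcoxon exact test.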

Salmonella typhimurium [8] = experiment: Antibacterial activity against 10 MOI Salmonella enterica subsp. enterica serovar Typhimurium G785 transfected with SOS-inducible beta-galactosidase reporter infected in mouse J774A1 cells assessed as SOS induction at 100 uM after 4 hrs postinfection; type: functional, J774.A1; procedure, shortened: as §3
[9] = Cytotoxicity against mouse peritoneal macrophages assessed as dead cells at 150 uM by propidium iodide assay; type: cell-based; conditions: peritoneal macrophage cell; procedure, shortened: as §5
Salmonella typhimurium [10] = experiment: Antibacterial activity against 1 MOI Salmonella enterica subsp. enterica serovar Typhimurium infected in mouse peritoneal macrophages assessed as reduction in bacterial growth at 150 uM after 24 hrs relative to DMEM control; type: functional; design: scale not given: the % may be the effect or the level left; procedure, shortened: as §2
J774.A1 [11] = experiment: Drug uptake in mouse J774A1 cells assessed as dimer to monomer peptide ratio at 50 uM after 5 hrs at 4 degC by HPLC analysis; type: ADME, cell-based; conditions: j774.a1, 5 h
Procedure, shortened: (§6)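 J774A.1 cells were incubated with unlabeled peptide for 5 or 24 h at 37°C or 4°C, washed in ice-cold PBS and lysed with NP-40 buffer. Lysates were run on reverse-phase HPLC with an acetonitrile/0.1% TFA gradient and A280 fractions. Monomer (~17.5 min) and dimer (~17.75 min) peak areas were compared against a standard curve. Intracellular mM was calculated using 300,000 cells and 1 pl/cell, with concentration expressed as monomer mass.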

J774.A1 [12] = experiment: Drug uptake in mouse J774A1 cells assessed as total peptide concentration at 150 uM after 5 hrs at 37 degC by HPLC analysis; type: ADME, cell-based; conditions: j774.a1, 5 h
Procedure, shortened: (§7)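 J774A.1 cells were seeded at 300,000 per well and allowed to adhere for 24 h at 37°C in 5% CO2. Medium was replaced with DMEM containing unlabeled peptide, and cells were held at 37°C or 4°C. After three washes in ice-cold PBS, cells were lysed in NP-40 buffer and debris spun out. Reverse-phase HPLC was read at 280 nm. Peaks at 17.5 and 17.75 min were integrated against a standard curve. Intracellular mM was calculated from 300,000 cells at 1 pl each, using monomer mass.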

[13] = Drug uptake in mouse peritoneal macrophages assessed as total peptide concentration at 50 uM after 24 hrs at 37 degC by HPLC analysis; type: ADME, cell-based; conditions: peritoneal macrophage cell; procedure, shortened: as §1
Salmonella typhimurium [14] = experiment: Antibacterial activity against 10 MOI Salmonella enterica subsp. enterica serovar Typhimurium G785 transfected with SOS-inducible beta-galactosidase reporter infected in mouse J774A1 cells assessed as SOS induction at 50 uM after 4 hrs postinfection; type: functional, J774.A1; procedure, shortened: as §3
J774.A1 [15] = experiment: Drug uptake in mouse J774A1 cells assessed as dimer to monomer peptide ratio at 100 uM after 5 hrs at 37 degC by HPLC analysis; type: ADME, cell-based; conditions: j774.a1, 5 h; procedure, shortened: as §6
Salmonella typhimurium [16] = experiment: Antibacterial activity against 1 MOI Salmonella enterica subsp. enterica serovar Typhimurium infected in mouse J774A1 cells assessed as reduction in bacterial growth at 2.5 times MIC; type: functional, organism-based; conditions: J774.A1; procedure, shortened: as §2
[17] = Cytotoxicity against mouse peritoneal macrophages assessed as metabolic activity upto 100 uM after 24 hrs by MTT assay; type: ADME, cell-based; conditions: peritoneal macrophage cell; procedure, shortened: as §4
J774.A1 [18] = experiment: Cytotoxicity against mouse J774A1 cells assessed as metabolic activity at 50 uM after 24 hrs by MTT assay; type: ADME, cell-based; conditions: j774.a1, 24 h; procedure, shortened: as §4
J774.A1 [19] = experiment: Drug uptake in mouse J774A1 cells assessed as dimer to monomer peptide ratio at 50 uM after 24 hrs at 37 degC by HPLC analysis; type: ADME, cell-based; conditions: j774.a1, 24 h; procedure, shortened: as §6
J774.A1 [20] = experiment: Drug uptake in mouse J774A1 cells assessed as total peptide concentration at 50 uM after 24 hrs at 37 degC by HPLC analysis; type: ADME, cell-based; conditions: j774.a1, 24 h; procedure, shortened: as §7
Salmonella typhimurium [21] = experiment: Antibacterial activity against 1 MOI Salmonella enterica subsp. enterica serovar Typhimurium infected in mouse peritoneal macrophages assessed as reduction in bacterial growth after 24 hrs; type: functional, organism-based; procedure, shortened: as §2
J774.A1 [22] = experiment: Drug uptake in mouse J774A1 cells assessed as total peptide concentration at 100 uM after 24 hrs at 37 degC by HPLC analysis; type: ADME, cell-based; conditions: j774.a1, 24 h; procedure, shortened: as §6
Salmonella typhimurium [23] = experiment: Antibacterial activity against Salmonella enterica subsp. enterica serovar Typhimurium SDT1416; type: functional
Procedure, shortened: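 MIC by NCCLS broth microdilution against GFP-expressing strain SDT1416.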

N=C(N)NCCC[C@@H](NC(=O)[C@@H](CS)NC(=O)[C@@H](Cc1ccc(O)cc1)NC(=O)[C@@H](Cc1c[nH]c2ccccc12)NC(=O)[C@@H](CCCNC(=N)N)NC(=O)[C@H](N)Cc1c[nH]c2ccccc12)C(=O)O
Ratio [1]: 0.9 | Activity (Salmonella typhimurium [2]): 83% | Activity (Salmonella typhimurium [3]): 8.5% | Drug uptake (J774.A1 [4]): 47.7 mM | Ratio [5]: 11.4 | Activity [6]: 18% | viability at 100 µM [7]: 58.9% | Activity (Salmonella typhimurium [8]): 1.3% | Activity [9]: 9.2% | Activity (Salmonella typhimurium [10]): 72.3% | Ratio (J774.A1 [11]): 2.3 | Drug uptake (J774.A1 [12]): 28.9 mM | Drug uptake [13]: 2.5 mM | Activity (Salmonella typhimurium [14]): 0.3% | Ratio (J774.A1 [15]): 2.6 | Activity (Salmonella typhimurium [16]): Active | Activity [17]: Non-toxic | Activity (J774.A1 [18]): Non-toxic | Ratio (J774.A1 [19]): 1.7 | Drug uptake (J774.A1 [20]): 1.4 mM | Activity (Salmonella typhimurium [21]): Dose-dependent effect | Drug uptake (J774.A1 [22]): 16.9 mM | MIC (Salmonella typhimurium [23]): 64 µM (≈ 62 µg/mL)
